Among the data in ChEMBL document CHEMBL1155730, “Taxane diterpenoids from the stem bark of Taxus mairei” (J Nat Prod, 2001) are IC50 values, retold here.

≈ marks a conversion by molar mass, not a printed value. Starred links: 1 amine or outer side, 2 acyl side, 3 side chain; linkers in the order of their positions; H or OH if unused. Positions of bridges follow the written chain, without caps; N, C: chain ends. Non-standard residues stand in square brackets, D forms with d. Residues, ends and D or L forms follow the SMILES beside them. Chains are numbered I, II in the order given. Actinocin(1to9) = Cc1c2oc3c(C)ccc(C(=O)[*:2])c3nc-2c(C(=O)[*:1])c(N)c1=O; NMeV = CN[C@H](C(=O)O)C(C)C; Sar = CNCC(=O)O A value given as a limit tells only on which side of the number the result lay.

Assay [1] in a line: Cytotoxicity against human HepA cells after 72 hrs by methylene blue assay. It counts as functional, cell-based. In a few lines: (§1)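 Cells grown in RPMI-1640 at 37 °C under 5% CO2, seeded at 2880 cells/well and left 3 h before adding samples. Samples prepared at 1, 10, 40 and 100 μg/mL, then 3 days at 37 °C. Cells fixed in 10% formal saline, stained with 1% methylene blue in 0.01 M borate buffer, washed, and dye eluted with ethanol/0.1 M HCl (1:1). A650 read. IC50 is 50% absorbance reduction vs untreated cells.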

Another assay concerns KB. The assay is described as follows: Cytotoxicity against human KB cells after 72 hrs by methylene blue assay. It counts as functional, cell-based. In a few lines: as §1

For orientation: IC50 means the midpoint of a concentration-inhibition curve. For the molecule `CC(=O)O[C@@H]1C2=C(C)[C@@H](OC(=O)c3ccccc3)C[C@@]2(C(C)(C)O)[C@@H](O)[C@@H]2[C@]3(OC(C)=O)CO[C@@H]3C[C@H](OC(C)=O)[C@@]2(C)[C@H]1OC(=O)c1ccccc1`, the IC50 (in assay [1]; with KB) was more than 20 µg/mL in each case.
As for `CC(=O)OC[C@H]1[C@H]2[C@H](O)[C@]3(C(C)(C)O)C[C@H](OC(C)=O)C(C)=C3[C@@H](OC(C)=O)[C@H](OC(C)=O)[C@]2(C)[C@@H](OC(C)=O)C[C@@H]1OC(C)=O`, the values for the IC50 (in assay [1]; with KB) were 2.7 µg/mL (≈ 4.12 µM) and more than 20 µg/mL, respectively.
Molecule `Cc1c2oc3c(C)ccc(C(=O)N[C@@H]4C(=O)N[C@H](C(C)C)C(=O)N5CCC[C@H]5C(=O)N(C)CC(=O)N(C)[C@@H](C(C)C)C(=O)O[C@@H]4C)c3nc-2c(C(=O)N[C@@H]2C(=O)N[C@H](C(C)C)C(=O)N3CCC[C@H]3C(=O)N(C)CC(=O)N(C)[C@@H](C(C)C)C(=O)O[C@@H]2C)c(N)c1=O` [DACTINOMYCIN] (I: T[dV]P[Sar][NMeV] / II: T[dV]P[Sar][NMeV]; ester I:1-I:C, II:1-II:C; linker I:N-II:N via Actinocin(1to9)) came in with an IC50 in assay [1] of 0.01 µg/mL (≈ 0.00797 µM).
The same measure, in the same setting: the same measure for `CO[C@@]12[C@H](COC(N)=O)C3=C(C(=O)C(C)=C(N)C3=O)N1C[C@@H]1N[C@@H]12` [MITOMYCIN]: 0.01 µg/mL (≈ 0.0299 µM).
Turning to `CC(=O)O[C@H]1C(=O)[C@@]2(C)[C@H]([C@H](OC(=O)c3ccccc3)[C@]3(O)C[C@H](OC(=O)[C@H](O)[C@@H](NC(=O)c4ccccc4)c4ccccc4)C(C)=C1C3(C)C)[C@]1(OC(C)=O)CO[C@@H]1C[C@@H]2O` [PACLITAXEL], the IC50 (in assay [1]; with KB) was less than 0.1 µg/mL throughout.
As for `CC(=O)OC[C@H]1[C@H]2[C@H](O)[C@]3(C(C)(C)O)C[C@H](OC(C)=O)C(C)=C3[C@@H](O)[C@H](OC(C)=O)[C@]2(C)[C@@H](OC(C)=O)C[C@@H]1OC(C)=O` [TAXUMAIRO U], the IC50 came to 0.3 µg/mL (≈ 0.49 µM) in assay [1] and 10.3 µg/mL (≈ 16.8 µM) in the assay on KB.
For `CC(=O)OC[C@H]1[C@H]2[C@H](O)[C@]3(C(C)(C)O)C[C@H](O)C(C)=C3[C@@H](O)[C@H](OC(C)=O)[C@]2(C)[C@@H](OC(C)=O)C[C@@H]1OC(C)=O` [TAXUMAIROL V] the same measures were 1.6 µg/mL (≈ 2.8 µM) and 3.9 µg/mL (≈ 6.83 µM).
For `CC(=O)O[C@@H]1C2=C(C)[C@@H](O)C[C@@]2(C(C)(C)O)[C@@H](OC(C)=O)[C@@H]2[C@]3(OC(C)=O)CO[C@@H]3C[C@H](OC(C)=O)[C@@]2(C)[C@H]1O` [TAXUMAIROL W] the same measures were 7 µg/mL (≈ 12.3 µM) and more than 20 µg/mL.
